Article PMC9931008 (Journal of Food and Drug Analysis, 2022)
Read-outs that look alike come from different tables or passages of the source.

How the values were obtained:
[1] = system: nifedipine oxidation (NFO) activity; assay type: in vitro ADME, rat; settings: rat, probe nifedipine; for IC50: rat hepatic (liver) microsomes, IC50, NFO activity, Liver, ingredient, 10-min NADPH-fortified pre-incubation; for inhibition at 100 µM: rat hepatic and intestinal microsomes
[2] = cited from earlier work; for Cmax: read-out: Cmax levels of plasma, rats orally treated with a single dose of 8 g/kg lyophilized SMS
[3] = rat plasma; nifedipine 3 mg/kg oral; control group (water)
[4] = target: T1, human CYP3A4 (Homo sapiens, UniProt P08684, S18F); assay type: in vitro ADME; settings: for Ratio IC50(+)/IC50(−): IC50 shift after 10-min pre-incubation; for IC50: NFO activity; for Predicted threshold of unbound inhibitor concentration causing a 2-fold AUC increase: high-throughput method from IC50 values
[5] = target: T2, NADPH-P450 reductase (CPR) (Homo sapiens, UniProt P16435); test: Dialysis experiment, CPR activity; assay type: in vitro ADME; settings: recombinant CYP3A4 system
T2 sequence (P16435 1-677): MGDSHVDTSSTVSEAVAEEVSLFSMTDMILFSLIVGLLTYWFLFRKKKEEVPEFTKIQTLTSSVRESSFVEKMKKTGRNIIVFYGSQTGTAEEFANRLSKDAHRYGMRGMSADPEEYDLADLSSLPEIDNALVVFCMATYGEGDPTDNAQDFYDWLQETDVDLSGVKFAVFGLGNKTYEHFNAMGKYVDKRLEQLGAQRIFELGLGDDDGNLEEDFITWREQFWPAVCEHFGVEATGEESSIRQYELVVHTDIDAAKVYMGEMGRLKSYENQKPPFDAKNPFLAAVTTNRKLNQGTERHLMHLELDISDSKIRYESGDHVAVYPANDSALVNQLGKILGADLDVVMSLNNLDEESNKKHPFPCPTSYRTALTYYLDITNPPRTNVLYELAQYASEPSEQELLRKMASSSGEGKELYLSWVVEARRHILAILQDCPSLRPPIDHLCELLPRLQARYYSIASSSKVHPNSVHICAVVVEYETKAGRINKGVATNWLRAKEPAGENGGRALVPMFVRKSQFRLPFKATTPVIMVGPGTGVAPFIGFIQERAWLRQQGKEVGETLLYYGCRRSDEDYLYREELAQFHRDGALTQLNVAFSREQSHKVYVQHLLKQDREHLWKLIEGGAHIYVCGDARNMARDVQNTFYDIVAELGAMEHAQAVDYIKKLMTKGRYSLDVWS
Procedure, shortened: (§1)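 E. coli membranes co-expressing human CYP3A4 and CPR (20 nM) were incubated 30 min at 37 °C with 3–20 μM test compound and an NADPH-generating system (pH 7.4), with DMSO vehicle controls. They were dialysed (10 kDa) at 4 °C against phosphate/0.1 mM EDTA with three 30-min buffer changes. […] Means of three determinations.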

[6] = target: T1, human CYP3A4; test: Dialysis experiment, remaining NFO activity; assay type: in vitro ADME; settings: 30-min NADPH-fortified pre-incubation
Procedure, shortened: as §1

[7] = system: nifedipine oxidation (NFO) activities in rat intestinal microsomes; assay type: in vitro ADME; settings: read-out: IC50, NFO activity, Intestine; ingredient; 10-min NADPH-fortified pre-incubation
[8] = target: T1, human CYP3A4; test: Time-dependent inactivation kinetics of human CYP3A4; assay type: in vitro ADME
Procedure, shortened: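 Recombinant CYP3A4 was pre-incubated with NADPH and test compound (DMSO vehicle) for varying times, and residual NFO was measured. K_app is the slope of ln % remaining activity versus time. k_inact and K_I came from nonlinear fit of K_app = k_inact·I/(I+K_I), with double-reciprocal starting values. The partition ratio came from titrating remaining activity after 30-min incubation against inhibitor:CYP3A4 molar ratio. […] Means of three determinations.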

[9] = system: nifedipine oxidation (NFO) activities in rat hepatic microsomes; assay type: in vitro ADME; settings: read-out: IC50, NFO activity, Liver; ingredient; 10-min NADPH-fortified pre-incubation
[10] = Literature pharmacokinetics of herbal ingredients in rats; assay type: in vivo; settings: SMS once daily, estimated from half-life
[11] = linear regression of double reciprocal plots (r = 0.97)
[12] = nonlinear regression analysis (r = 0.98)
[13] = IC50(+), 10-min NADPH-fortified pre-incubation
[14] = IC50(−), without pre-incubation
[15] = rats treated with 8 g/kg lyophilized SMS

Question: What does the source list for COc1cc(C[C@H]2C(=O)OC[C@@H]2Cc2ccc(OC)c(OC)c2)ccc1O [Arctigenin]?
Answer: IC50 [1]: > 100 µM; inhibition at 100 µM [1]: ≤ 50%

Question: Which tmax ([2]; rats) does the source give for CC(C)=CCC/C(C)=C/COc1c2ccoc2cc2oc(=O)ccc12 [Bergamottin, bergamottin, reference compound] here?
Answer: 0.5 h

Question: Which “AUC0−t of dehydronifedipine” value [3] does the source give for COC(=O)c1c(C)nc(C)c(C(=O)OC)c1-c1ccccc1[N+](=O)[O-] [Dehydronifedipine] here?
Answer: 100 ± 10 ng·h/mL

Question: And the “AUC0−∞ of dehydronifedipine” value [3]?
Answer: 130 ± 10 ng·h/mL

Question: What about the Cmax of dehydronifedipine [3] of the same molecule?
Answer: 40 ± 10 ng/mL

Question: And the t1/2 of dehydronifedipine [3]?
Answer: 2.36 ± 0.33 h

Question: What about the tmax of dehydronifedipine [3] of the same molecule?
Answer: 0.54 ± 0.10 h

Question: For CC(C)=CCC[C@](C)(O[C@@H]1O[C@H](CO[C@@H]2O[C@H](CO)[C@@H](O)[C@H](O)[C@H]2O)[C@@H](O)[C@H](O)[C@H]1O)[C@H]1CC[C@]2(C)[C@@H]1[C@H](O)C[C@@H]1[C@@]3(C)CC[C@H](O[C@@H]4O[C@H](CO)[C@@H](O)[C@H](O)[C@H]4O[C@@H]4O[C@H](CO)[C@@H](O)[C@H](O)[C@H]4O)C(C)(C)[C@@H]3CC[C@]12C [Ginsenoside Rb1, ginsenoside Rb1], which IC50 [1] is on record?
Answer: > 100 µM

Question: Which IC50 [1] does the source give for CC(C)=CCC[C@](C)(O[C@@H]1O[C@H](CO)[C@@H](O)[C@H](O)[C@H]1O)[C@H]1CC[C@]2(C)[C@@H]1[C@H](O)C[C@@H]1[C@@]3(C)CC[C@H](O[C@@H]4O[C@H](CO)[C@@H](O)[C@H](O)[C@H]4O[C@@H]4O[C@H](CO)[C@@H](O)[C@H](O)[C@H]4O)C(C)(C)[C@@H]3CC[C@]12C [Ginsenoside Rd, ginsenoside Rd] here?
Answer: 80.2 ± 33.3 µM

Question: Which “Ratio IC50(+)/IC50(−)” value [4] does the source give for Cc1c(O)c(C)c2c(c1O)C(=O)[C@H](Cc1ccc3c(c1)OCO3)CO2 [Methylophiopogonanone A, methylophiopogonanone A] here?
Answer: 0.48

Question: And the IC50 ([4]; 10-min NADPH-fortified pre-incubation)?
Answer: 17.4 ± 2.1 µM

Question: And the IC50 ([4]; without pre-incubation)?
Answer: 36.5 ± 7 µM

Question: What about the “Predicted threshold of unbound inhibitor concentration causing a 2-fold AUC increase” value [4] of the same molecule?
Answer: 45.0 nM

Question: And the “CPR activity before or after dialysis” value [5]?
Answer: not affected

Question: What about the “inhibition of NFO after dialysis” value [6] of the same molecule?
Answer: could not be restored

Question: And the IC50 [7]?
Answer: 11.6 ± 0.7 µM

Question: And the partition ratio ([8]; 30 min incubation, molar ratio metabolized per CYP3A4 inactivated)?
Answer: 54

Question: And the turnover number ([8]; 30 min incubation, titration of remaining NFO activity)?
Answer: 55

Question: And the “apparent KI” value [8, 11]?
Answer: 9.1 µM

Question: What about the kinact [8, 11] of the same molecule?
Answer: 0.058 min⁻¹

Question: And the “apparent KI” value [8, 12]?
Answer: 13.3 ± 5.9 µM

Question: What about the kinact [8, 12] of the same molecule?
Answer: 0.068 ± 0.009 min⁻¹

Question: And the “predicted threshold for causing a 2-fold increase in AUC” value ([8]; using inhibition constants (inactivation kinetics))?
Answer: 79.7 nM

Question: And the half-life ([2]; rats treated with Qingzao Jiufei decoction (4.6 g/kg))?
Answer: 8 to 9 h

Question: And the IC50 [9]?
Answer: 16.8 ± 2.6 µM

Question: Which IC50 [7] does the source give for C[C@@H]1CC[C@@]2(OC1)O[C@H]1C[C@H]3[C@@H]4CC=C5C[C@@H](O)C[C@@H](O[C@@H]6O[C@H](C)[C@H](O)[C@H](O[C@@H]7OC[C@@H](O)[C@H](O)[C@H]7O)[C@H]6O[C@@H]6O[C@@H](C)[C@H](O)[C@@H](O)[C@H]6O)[C@]5(C)[C@H]4CC[C@]3(C)[C@H]1[C@@H]2C [Ophiopogonin D, ophiopogonin D] here?
Answer: > 100 µM

Question: And the IC50 [9]?
Answer: > 100 µM

Question: With CC1(C)CCC[C@](C)([C@H]2CC[C@]3(C)[C@@H]2[C@H](O)C[C@@H]2[C@@]4(C)CC[C@H](O)C(C)(C)[C@@H]4[C@@H](O)C[C@]23C)O1 [Panaxatriol, panaxatriol] as the molecule, how does the IC50 [1] read?
Answer: > 100 µM

Question: For CC(C)=CCC[C@](C)(O)[C@H]1CC[C@]2(C)[C@@H]1[C@H](O)C[C@@H]1[C@@]3(C)CC[C@H](O)C(C)(C)[C@@H]3[C@@H](O)C[C@]12C [Protopanaxatriol, protopanaxatriol], which IC50 [7] is on record?
Answer: > 100 µM

Question: And the IC50 [9]?
Answer: > 100 µM

Question: What does the source list for C[C@@H]1CC[C@@]2(OC1)O[C@H]1C[C@H]3[C@@H]4CC=C5C[C@@H](O)C[C@@H](O)[C@]5(C)[C@H]4CC[C@]3(C)[C@H]1[C@@H]2C [Ruscogenin, ruscogenin]?
Answer: IC50 [1]: > 100 µM; inhibition at 100 µM [1]: ≤ 50%

Question: For COc1cc2c(c(OC)c1OC)-c1c(cc3c(c1OC)OCO3)CC(C)C(C)C2 (centres unmarked) [Schisandrin B], which IC50 [4, 13] is on record?
Answer: 1.5 ± 0.2 µM

Question: And the IC50 [4, 14]?
Answer: 6.1 ± 1.4 µM

Question: And the “Ratio IC50(+)/IC50(−)” value [4]?
Answer: 0.25

Question: What about the “Predicted threshold of unbound inhibitor concentration causing a 2-fold AUC increase” value [4] of the same molecule?
Answer: 7.69 nM

Question: And the IC50 [7]?
Answer: 8.9 ± 1.4 µM

Question: And the tmax ([2]; SMS (8 g/kg)-treated rats)?
Answer: 1.6 h

Question: And the tmax ([2]; Schisandra Fructus extract (5 g/kg)-treated rats)?
Answer: 4.1 h

Question: And the half-life [2, 15]?
Answer: 7 h

Question: And the Cmax [2]?
Answer: 28.6 nM

Question: Which results are given for COc1cc2c(c(OC)c1OC)-c1c(cc3c(c1OC)OCO3)C[C@H](C)[C@](C)(O)[C@H]2OC(=O)c1ccccc1 [Schisantherin A, schisantherin A]?
Answer: IC50 [4, 13]: 0.06 ± 0.01 µM; IC50 [4, 14]: 0.17 ± 0.05 µM; Ratio IC50(+)/IC50(−) [4]: 0.35; Predicted threshold of unbound inhibitor concentration causing a 2-fold AUC increase [4]: 0.34 nM; time required for accumulating to reach the steady-state [10]: at least 8 days; tmax ([2]; SMS (8 g/kg)-treated rats): 2.3 h; half-life [2, 15]: 30 h; Cmax [2]: 7.1 nM
